In ChEMBL document CHEMBL1821628, “Anti-inflammatory endiandric acid analogues from the roots of Beilschmiedia tsangii” (J Nat Prod, 2011):

Experiments:
[1] = target: T1, Nitric oxide synthase, inducible (Mus musculus, UniProt P29477); conditions: raw264.7
T1 sequence (P29477 whole entry): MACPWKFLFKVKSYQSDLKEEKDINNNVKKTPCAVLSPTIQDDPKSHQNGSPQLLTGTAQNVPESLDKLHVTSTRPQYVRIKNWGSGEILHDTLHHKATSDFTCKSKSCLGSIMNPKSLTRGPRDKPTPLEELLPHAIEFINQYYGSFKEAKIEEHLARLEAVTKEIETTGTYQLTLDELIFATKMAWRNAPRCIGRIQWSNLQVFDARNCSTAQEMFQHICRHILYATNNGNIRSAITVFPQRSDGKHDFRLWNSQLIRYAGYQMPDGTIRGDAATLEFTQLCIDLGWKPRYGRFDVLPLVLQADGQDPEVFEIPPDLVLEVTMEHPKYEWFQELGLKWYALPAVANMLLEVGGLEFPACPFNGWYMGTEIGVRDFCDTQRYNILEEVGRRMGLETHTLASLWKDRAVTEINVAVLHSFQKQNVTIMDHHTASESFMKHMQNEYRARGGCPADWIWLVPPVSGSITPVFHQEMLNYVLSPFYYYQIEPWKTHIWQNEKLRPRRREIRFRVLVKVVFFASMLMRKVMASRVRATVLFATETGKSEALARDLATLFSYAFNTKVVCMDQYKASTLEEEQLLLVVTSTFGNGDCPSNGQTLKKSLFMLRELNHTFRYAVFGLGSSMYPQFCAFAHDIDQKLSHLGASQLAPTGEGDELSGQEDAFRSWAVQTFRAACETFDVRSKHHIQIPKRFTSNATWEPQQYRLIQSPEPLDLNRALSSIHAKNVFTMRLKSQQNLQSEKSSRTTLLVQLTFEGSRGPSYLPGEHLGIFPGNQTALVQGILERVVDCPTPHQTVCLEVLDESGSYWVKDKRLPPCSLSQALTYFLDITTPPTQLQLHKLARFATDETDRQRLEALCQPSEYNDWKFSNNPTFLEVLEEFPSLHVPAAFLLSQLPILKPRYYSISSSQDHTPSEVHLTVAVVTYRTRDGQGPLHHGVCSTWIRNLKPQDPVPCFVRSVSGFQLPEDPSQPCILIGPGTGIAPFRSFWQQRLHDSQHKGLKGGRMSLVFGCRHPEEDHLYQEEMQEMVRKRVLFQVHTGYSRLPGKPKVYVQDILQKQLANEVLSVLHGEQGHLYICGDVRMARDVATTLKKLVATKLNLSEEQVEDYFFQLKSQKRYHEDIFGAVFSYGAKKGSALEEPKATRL

[2] = target: T2, Nitric oxide synthase, inducible (Mus musculus) (UniProt P29477); assay: Inhibition of iNOS in mouse RAW264.7 cells assessed as anti-inflammatory activity by measuring inhibition of LPS-induced nitric oxide production at 100 uM after 24 hrs; type: cell-based
T2 sequence (whole entry): T1 sequence (P29477 whole entry)
Method in brief: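 RAW 264.7 murine macrophages grown to confluence over 24 h, then held 4 h in serum-free DMEM. Compounds or vehicle (0.1% DMSO) were added with or without LPS (200 ng/mL) for 24 h. Supernatant nitrite was measured by Griess reagent, 10 min at room temperature, A550, against a sodium nitrite standard curve. Results are % inhibition versus vehicle plus LPS; Emax is taken at 100 μM; mean ± SE.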

SMILES | IC50 [1] [µM] | Emax [2] [%]
O=C(O)[C@H]1[C@H]2C=C[C@@H]3[C@@H]1C[C@H]1[C@H](CCCc4ccc5c(c4)OCO5)[C@@H]2[C@@H]31 (relative stereo) | 58.2 | 77.9
O=C(O)/C=C/[C@H]1[C@@H]2C=C[C@@H]3[C@H]1C[C@H]1[C@H](CCCCCc4ccc5c(c4)OCO5)[C@H]2[C@@H]31 (relative stereo) | 39.6 | 91.4
CC(C)CNC(=O)[C@H]1[C@H]2C=C[C@@H]3[C@@H]1C[C@H]1[C@H](CCCc4ccc5c(c4)OCO5)[C@@H]2[C@@H]31 (relative stereo) | 16.4 | 72.1
COc1cc([C@@H]2O[C@@H](c3cc(OC)c4c(c3)OCO4)[C@H](C)[C@H]2C)cc(OC)c1OC (relative stereo) | 49 | 63.4
COc1cc([C@@H]2O[C@@H](c3cc(OC)c4c(c3)OCO4)[C@H](C)[C@H]2C)cc2c1OCO2 (relative stereo) | 52.5 | 65.6
COc1cc([C@@H]2O[C@@H](c3cc(OC)c4c(c3)OCO4)[C@H](C)[C@H]2C)cc(O)c1OC (relative stereo) [BEILSCHMINOL A] | 51.5 | 86.6
CC(C)CNC(=O)[C@@H]1C=C[C@@H]2C[C@H]3[C@H](Cc4ccc5c(c4)OCO5)[C@H]4C=C[C@@H]1[C@@H]2[C@H]43 (relative stereo) [ENDIANDRAMIDE A] | 9.59 | 97.3
O=C(O)[C@@H]1C=C[C@@H]2C[C@H]3[C@H](CCCc4ccc5c(c4)OCO5)[C@H]4C=C[C@@H]1[C@@H]2[C@H]43 (relative stereo) [TSANGIBEILIN A] | 49.6 | 96.9
O=C(O)[C@@H]1C=C[C@@H]2C[C@H]3[C@H](Cc4ccc5c(c4)OCO5)[C@H]4C=C[C@@H]1[C@@H]2[C@H]43 (relative stereo) [TSANGIBEILIN B] | 42.3 | 96.1
N=C(NCCC[C@H](N)C(=O)O)N[N+](=O)[O-] [NITROARGININE] | 152 | 43.7
N=C(N)NN [PIMAGEDINE] | 26.5 | 
COc1cc(C(=O)O[C@@H](c2cc(OC)c(OC)c(OC)c2)[C@H](C)C(C)=O)cc(OC)c1OC [TSANGIN C] | 51.4 | 85.5
